Source: ChEMBL document CHEMBL5661979, “Pharmacological inhibition of BMK1 suppresses tumor growth through promyelocytic leukemia protein” (Cancer Cell, 2010)
Activity calls are given as the source filed them. No cut-off for these calls is given here.

How the values were obtained:
[1] = Inhibition of MAP3K5/MAP3K6/MAP3K15 in human HeLa cells lysate at 2 uM pre incubated for 15 mins followed by ATP acyl phosphate probe addition and measured after 10 mins by LC-MS/MS analysis relative to control; conditions: 25 min, condition cancer
[2] = biological target: Phosphatidylinositol 3-kinase catalytic subunit type 3 (Homo sapiens, UniProt Q8NEB9); assay: Inhibition of PIK3C3 in human HeLa cells lysate at 10 uM pre incubated for 15 mins followed by ATP acyl phosphate probe addition and measured after 10 mins by LC-MS/MS analysis relative to control; format: subcellular; conditions: time 25.0 min
[3] = biological target: T1, Dual specificity mitogen-activated protein kinase kinase 6 (Homo sapiens) (UniProt P52564); assay: Inhibition of MAP2K6 in human HeLa cells lysate at 10 uM pre incubated for 15 mins followed by ATP acyl phosphate probe addition and measured after 10 mins by LC-MS/MS analysis relative to control; format: subcellular; conditions: time 25.0 min
T1 sequence (whole entry): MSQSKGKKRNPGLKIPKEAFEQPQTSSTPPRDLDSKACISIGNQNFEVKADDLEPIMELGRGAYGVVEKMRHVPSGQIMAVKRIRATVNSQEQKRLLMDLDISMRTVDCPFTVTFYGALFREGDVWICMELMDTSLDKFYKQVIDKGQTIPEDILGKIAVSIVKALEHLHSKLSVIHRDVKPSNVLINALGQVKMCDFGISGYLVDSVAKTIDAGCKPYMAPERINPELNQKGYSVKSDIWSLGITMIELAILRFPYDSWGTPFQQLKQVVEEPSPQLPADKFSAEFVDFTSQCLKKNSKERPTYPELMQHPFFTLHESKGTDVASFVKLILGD

[4] = biological target: Cyclin-dependent kinase 2 (Homo sapiens, UniProt P24941); assay: Inhibition of CDK2 in human HeLa cells lysate at 10 uM pre incubated for 15 mins followed by ATP acyl phosphate probe addition and measured after 10 mins by LC-MS/MS analysis relative to control; format: subcellular; conditions: time 25.0 min
Procedure, shortened: (§1)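 KiNativ profiling in HeLa lysate (5 mg/mL total protein). Lysate incubated 15 min with inhibitor at 50, 10, 2, 0.8 or 0 μM. ATP or ADP acylphosphate probe then added (5 μM final) and reacted 10 min. Reaction stopped with urea and analysed by targeted MS, using up to four fragment ions per kinase peptide-probe conjugate. % inhibition taken against untreated lysate. Run in duplicate.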

[5] = biological target: Cyclin-dependent kinase 13 (Homo sapiens, UniProt Q14004); assay: Inhibition of CHED in human HeLa cells lysate pre incubated for 15 mins followed by ATP acyl phosphate probe addition and measured after 10 mins by LC-MS/MS analysis; format: subcellular; procedure, shortened: as §1
[6] = biological target: Epidermal growth factor receptor (Homo sapiens, UniProt P00533); assay: Inhibition of EGFR in human HeLa cells lysate at 10 uM pre incubated for 15 mins followed by ADP acyl phosphate probe addition and measured after 10 mins by LC-MS/MS analysis relative to control; format: subcellular; conditions: time 25.0 min
[7] = Toxicity in C57Bl/6 mouse assessed as effect on urea nitrogen level at 50 mg/kg, ip for 14 days (reference value: 22 mg/dl); format: organism-based; conditions: in vivo, 336 h, time 14 day
p38 delta/gamma = p38 delta/gamma (Homo sapiens, UniProt O15264+P53778); assay: Inhibition of P38delta/gamma in human HeLa cells lysate pre incubated for 15 mins followed by ATP acyl phosphate probe addition and measured after 10 mins by LC-MS/MS analysis; format: subcellular
Lewis lung carcinoma = assay: Antitumor activity against PML knock down mouse LL2 cells transfected with ad-PML allografted in C57Bl/6 mouse assessed as reduction tumor growth at 50 mg/kg, ip administered on day 8 post implantation measured after 20 days; conditions: time 12.0 day
[8] = biological target: T2, Mixed lineage kinase domain-like protein (Homo sapiens) (UniProt Q8NB16); assay: Inhibition of MLKL in human HeLa cells lysate at 10 uM pre incubated for 15 mins followed by ADP acyl phosphate probe addition and measured after 10 mins by LC-MS/MS analysis relative to control; format: subcellular; conditions: time 25.0 min
T2 sequence (whole entry): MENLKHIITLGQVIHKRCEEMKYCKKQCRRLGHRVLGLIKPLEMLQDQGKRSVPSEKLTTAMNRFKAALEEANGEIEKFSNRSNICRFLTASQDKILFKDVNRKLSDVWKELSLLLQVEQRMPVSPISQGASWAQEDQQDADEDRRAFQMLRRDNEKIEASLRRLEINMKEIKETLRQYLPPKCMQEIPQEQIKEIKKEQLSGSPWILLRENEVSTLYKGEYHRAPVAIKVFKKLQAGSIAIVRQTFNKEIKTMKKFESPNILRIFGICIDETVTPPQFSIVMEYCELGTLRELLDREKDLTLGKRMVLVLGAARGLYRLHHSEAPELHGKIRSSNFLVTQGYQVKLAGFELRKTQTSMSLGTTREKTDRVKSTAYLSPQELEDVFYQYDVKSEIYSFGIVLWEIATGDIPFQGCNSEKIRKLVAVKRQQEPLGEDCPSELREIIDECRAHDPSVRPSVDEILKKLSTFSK

[9] = biological target: Serine/threonine-protein kinase 4 (Homo sapiens, UniProt Q13043); assay: Inhibition of MST1 in human HeLa cells lysate pre incubated for 15 mins followed by ADP acyl phosphate probe addition and measured after 10 mins by LC-MS/MS analysis; format: subcellular
[10] = biological target: Mitogen-activated protein kinase kinase kinase 1 (Homo sapiens, UniProt Q13233); assay: Inhibition of MAP3K1 in human HeLa cells lysate at 10 uM pre incubated for 15 mins followed by ADP acyl phosphate probe addition and measured after 10 mins by LC-MS/MS analysis relative to control; format: subcellular; conditions: time 25.0 min
[11] = biological target: Mitogen-activated protein kinase kinase kinase 4 (Homo sapiens, UniProt Q9Y6R4); assay: Inhibition of MAP3K4 in human HeLa cells lysate pre incubated for 15 mins followed by ATP acyl phosphate probe addition and measured after 10 mins by LC-MS/MS analysis; format: subcellular
[12] = biological target: Serine/threonine-protein kinase 24 (Homo sapiens, UniProt Q9Y6E0); assay: Inhibition of MST3 in human HeLa cells lysate pre incubated for 15 mins followed by ATP acyl phosphate probe addition and measured after 10 mins by LC-MS/MS analysis; format: subcellular
[13] = biological target: Ribosomal protein S6 kinase alpha-3 (Homo sapiens, UniProt P51812); assay: Inhibition of RSK2 domain 2 in human HeLa cells lysate at 50 uM pre incubated for 15 mins followed by ADP acyl phosphate probe addition and measured after 10 mins by LC-MS/MS analysis relative to control; format: subcellular; conditions: time 25.0 min
[14] = biological target: Tyrosine-protein kinase CSK (Homo sapiens, UniProt P41240); assay: Inhibition of CSK in human HeLa cells lysate at 2 uM pre incubated for 15 mins followed by ADP acyl phosphate probe addition and measured after 10 mins by LC-MS/MS analysis relative to control; format: subcellular; conditions: time 25.0 min
[15] = biological target: p38 delta/gamma (Homo sapiens) (UniProt O15264+P53778); assay: Inhibition of p38d/p38g in human HeLa cells lysate at 50 uM pre incubated for 15 mins followed by ATP acyl phosphate probe addition and measured after 10 mins by LC-MS/MS analysis relative to control; format: subcellular; conditions: time 25.0 min
[16] = biological target: Serine/threonine-protein kinase PLK1 (Homo sapiens, UniProt P53350); assay: Inhibition of PLK1 in human HeLa cells lysate pre incubated for 15 mins followed by ADP acyl phosphate probe addition and measured after 10 mins by LC-MS/MS analysis; format: subcellular

Chain of Cyclin-dependent kinase 13 (Q14004 whole entry): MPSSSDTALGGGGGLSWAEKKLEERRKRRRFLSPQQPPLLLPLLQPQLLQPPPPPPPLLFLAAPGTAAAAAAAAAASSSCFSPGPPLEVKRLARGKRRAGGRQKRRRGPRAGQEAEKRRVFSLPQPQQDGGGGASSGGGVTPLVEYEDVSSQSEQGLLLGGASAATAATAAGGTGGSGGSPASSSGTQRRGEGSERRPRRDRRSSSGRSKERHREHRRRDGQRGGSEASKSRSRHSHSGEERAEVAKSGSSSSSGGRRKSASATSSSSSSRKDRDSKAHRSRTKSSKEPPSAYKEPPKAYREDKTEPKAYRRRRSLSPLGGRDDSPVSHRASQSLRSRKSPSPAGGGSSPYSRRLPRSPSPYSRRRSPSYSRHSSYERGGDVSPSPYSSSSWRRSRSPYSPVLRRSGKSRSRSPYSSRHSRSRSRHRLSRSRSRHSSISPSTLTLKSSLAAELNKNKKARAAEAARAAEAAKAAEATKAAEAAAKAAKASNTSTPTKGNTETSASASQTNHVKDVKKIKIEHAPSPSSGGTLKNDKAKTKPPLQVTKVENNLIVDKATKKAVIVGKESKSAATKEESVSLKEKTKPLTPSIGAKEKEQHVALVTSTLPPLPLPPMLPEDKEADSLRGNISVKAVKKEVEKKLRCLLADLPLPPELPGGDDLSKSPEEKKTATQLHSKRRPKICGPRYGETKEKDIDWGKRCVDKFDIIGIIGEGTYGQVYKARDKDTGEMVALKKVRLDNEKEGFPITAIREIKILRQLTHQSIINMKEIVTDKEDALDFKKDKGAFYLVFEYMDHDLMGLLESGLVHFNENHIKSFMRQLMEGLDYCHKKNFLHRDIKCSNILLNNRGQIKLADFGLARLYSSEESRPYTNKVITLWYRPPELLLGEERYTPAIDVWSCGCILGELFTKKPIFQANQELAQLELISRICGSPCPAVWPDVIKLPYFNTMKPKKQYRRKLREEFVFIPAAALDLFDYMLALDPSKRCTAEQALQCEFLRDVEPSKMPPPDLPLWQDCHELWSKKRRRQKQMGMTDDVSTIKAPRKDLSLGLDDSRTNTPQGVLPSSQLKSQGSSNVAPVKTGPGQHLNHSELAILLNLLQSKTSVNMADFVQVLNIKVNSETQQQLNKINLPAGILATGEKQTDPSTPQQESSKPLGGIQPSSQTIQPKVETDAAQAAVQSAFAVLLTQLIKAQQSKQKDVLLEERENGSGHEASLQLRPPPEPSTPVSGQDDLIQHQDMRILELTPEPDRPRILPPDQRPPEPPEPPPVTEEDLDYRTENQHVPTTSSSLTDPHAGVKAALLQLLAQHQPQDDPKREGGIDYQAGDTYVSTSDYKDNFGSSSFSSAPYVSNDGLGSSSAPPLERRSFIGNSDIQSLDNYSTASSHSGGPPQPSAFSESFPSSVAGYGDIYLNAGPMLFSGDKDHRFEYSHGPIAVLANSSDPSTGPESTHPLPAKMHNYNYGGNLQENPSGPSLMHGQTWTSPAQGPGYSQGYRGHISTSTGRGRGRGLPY
Chain of Ribosomal protein S6 kinase alpha-3 (P51812 whole entry, the tested form may be a part): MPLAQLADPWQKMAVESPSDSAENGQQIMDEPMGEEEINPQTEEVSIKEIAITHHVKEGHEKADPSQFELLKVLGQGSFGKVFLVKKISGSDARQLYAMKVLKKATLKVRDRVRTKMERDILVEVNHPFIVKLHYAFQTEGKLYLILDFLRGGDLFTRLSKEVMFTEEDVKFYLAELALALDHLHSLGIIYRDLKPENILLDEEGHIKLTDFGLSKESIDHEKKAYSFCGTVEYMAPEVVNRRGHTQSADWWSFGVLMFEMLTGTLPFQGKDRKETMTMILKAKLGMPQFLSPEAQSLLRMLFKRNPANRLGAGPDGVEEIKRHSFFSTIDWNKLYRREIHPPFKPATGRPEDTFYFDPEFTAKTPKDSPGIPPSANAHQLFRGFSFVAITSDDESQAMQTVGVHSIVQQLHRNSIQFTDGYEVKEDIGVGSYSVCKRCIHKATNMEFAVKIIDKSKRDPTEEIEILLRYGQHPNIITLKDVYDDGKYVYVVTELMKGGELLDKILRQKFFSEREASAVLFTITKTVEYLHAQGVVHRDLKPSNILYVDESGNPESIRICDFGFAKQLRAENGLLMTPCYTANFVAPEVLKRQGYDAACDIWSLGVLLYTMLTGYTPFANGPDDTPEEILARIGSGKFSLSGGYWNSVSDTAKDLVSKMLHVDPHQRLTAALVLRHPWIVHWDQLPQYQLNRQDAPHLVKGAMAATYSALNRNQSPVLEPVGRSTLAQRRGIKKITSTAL
Chain of Mitogen-activated protein kinase kinase kinase 1 (Q13233 whole entry): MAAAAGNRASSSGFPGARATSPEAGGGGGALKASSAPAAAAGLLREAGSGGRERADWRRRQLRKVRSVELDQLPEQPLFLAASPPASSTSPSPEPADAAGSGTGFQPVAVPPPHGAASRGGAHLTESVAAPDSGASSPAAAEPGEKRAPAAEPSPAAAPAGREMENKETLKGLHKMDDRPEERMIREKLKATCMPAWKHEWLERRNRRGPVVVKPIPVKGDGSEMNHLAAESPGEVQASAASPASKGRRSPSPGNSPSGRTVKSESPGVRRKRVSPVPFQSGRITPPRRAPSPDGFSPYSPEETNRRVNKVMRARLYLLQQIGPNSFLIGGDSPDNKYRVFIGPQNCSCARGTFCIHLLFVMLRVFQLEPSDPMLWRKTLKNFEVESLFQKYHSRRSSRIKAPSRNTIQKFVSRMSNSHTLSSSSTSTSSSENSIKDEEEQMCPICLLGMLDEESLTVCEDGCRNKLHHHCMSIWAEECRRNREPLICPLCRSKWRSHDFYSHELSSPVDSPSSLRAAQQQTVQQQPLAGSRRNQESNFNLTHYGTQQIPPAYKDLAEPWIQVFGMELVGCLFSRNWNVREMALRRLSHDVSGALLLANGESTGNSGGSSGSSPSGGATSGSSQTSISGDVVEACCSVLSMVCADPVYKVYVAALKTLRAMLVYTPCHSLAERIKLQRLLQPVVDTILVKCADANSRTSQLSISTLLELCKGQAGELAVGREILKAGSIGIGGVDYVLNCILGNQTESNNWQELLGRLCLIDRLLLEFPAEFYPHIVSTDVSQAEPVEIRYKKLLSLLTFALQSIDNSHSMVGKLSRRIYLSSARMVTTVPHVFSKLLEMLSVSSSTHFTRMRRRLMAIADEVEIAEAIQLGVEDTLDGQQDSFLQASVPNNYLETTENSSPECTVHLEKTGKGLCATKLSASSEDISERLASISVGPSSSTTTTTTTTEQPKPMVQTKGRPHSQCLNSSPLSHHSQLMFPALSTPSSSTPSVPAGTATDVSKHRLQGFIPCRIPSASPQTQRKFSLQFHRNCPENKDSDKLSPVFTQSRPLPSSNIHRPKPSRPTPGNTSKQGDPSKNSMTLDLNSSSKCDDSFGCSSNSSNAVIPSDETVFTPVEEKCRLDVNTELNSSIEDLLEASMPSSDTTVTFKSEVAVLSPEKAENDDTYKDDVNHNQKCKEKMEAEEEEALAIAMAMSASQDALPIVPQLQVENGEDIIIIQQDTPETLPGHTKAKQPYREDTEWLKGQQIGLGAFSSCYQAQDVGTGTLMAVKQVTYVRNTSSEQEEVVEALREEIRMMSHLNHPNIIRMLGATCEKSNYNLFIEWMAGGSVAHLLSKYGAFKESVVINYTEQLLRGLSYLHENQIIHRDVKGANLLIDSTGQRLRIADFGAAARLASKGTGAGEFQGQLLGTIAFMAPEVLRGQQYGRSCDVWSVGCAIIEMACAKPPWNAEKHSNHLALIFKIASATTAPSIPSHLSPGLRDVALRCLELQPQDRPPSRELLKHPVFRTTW
Chain of Epidermal growth factor receptor (P00533 whole entry): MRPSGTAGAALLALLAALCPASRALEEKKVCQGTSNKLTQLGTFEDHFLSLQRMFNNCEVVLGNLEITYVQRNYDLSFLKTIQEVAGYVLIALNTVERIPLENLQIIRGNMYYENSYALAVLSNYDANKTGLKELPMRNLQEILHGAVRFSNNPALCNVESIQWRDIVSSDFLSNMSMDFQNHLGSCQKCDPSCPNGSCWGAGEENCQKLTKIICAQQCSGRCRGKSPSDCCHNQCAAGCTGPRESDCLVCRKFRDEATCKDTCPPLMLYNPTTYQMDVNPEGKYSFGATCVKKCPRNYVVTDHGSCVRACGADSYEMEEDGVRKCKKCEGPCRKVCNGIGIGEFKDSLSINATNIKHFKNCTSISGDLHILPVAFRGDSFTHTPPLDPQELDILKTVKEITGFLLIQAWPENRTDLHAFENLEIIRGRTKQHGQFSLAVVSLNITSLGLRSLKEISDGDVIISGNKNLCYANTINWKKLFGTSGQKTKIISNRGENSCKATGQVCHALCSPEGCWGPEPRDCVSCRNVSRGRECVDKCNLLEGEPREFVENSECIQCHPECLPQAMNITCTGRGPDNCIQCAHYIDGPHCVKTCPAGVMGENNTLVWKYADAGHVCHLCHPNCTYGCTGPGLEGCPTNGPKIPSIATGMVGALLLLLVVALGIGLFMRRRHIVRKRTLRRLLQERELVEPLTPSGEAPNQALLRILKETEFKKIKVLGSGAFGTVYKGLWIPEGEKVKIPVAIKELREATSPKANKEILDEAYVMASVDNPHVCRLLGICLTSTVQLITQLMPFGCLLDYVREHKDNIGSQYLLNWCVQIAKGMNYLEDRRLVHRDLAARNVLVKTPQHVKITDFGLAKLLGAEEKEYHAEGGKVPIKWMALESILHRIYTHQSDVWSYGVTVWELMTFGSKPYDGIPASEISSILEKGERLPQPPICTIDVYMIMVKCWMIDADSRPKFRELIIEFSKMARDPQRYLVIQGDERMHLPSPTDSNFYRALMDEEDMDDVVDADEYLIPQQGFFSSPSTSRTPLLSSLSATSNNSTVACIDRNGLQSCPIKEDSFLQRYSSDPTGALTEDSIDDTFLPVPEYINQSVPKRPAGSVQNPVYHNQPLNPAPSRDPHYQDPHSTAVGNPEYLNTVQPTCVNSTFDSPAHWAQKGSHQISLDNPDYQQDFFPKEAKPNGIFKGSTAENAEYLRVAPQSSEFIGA

## CCOc1cc(N2CCC(O)CC2)ccc1Nc1ncc2c(n1)N(C)c1ccccc1C(=O)N2C
[1]
  inhibition at 2 µM: 2%
[2]
  inhibition: -4.3%
[3]
  inhibition: -9%
[4]
  inhibition: 6%
[5]
  IC50: > 50 µM
[6]
  inhibition: 9.9%
[7]
  Activity: 31 mg/dL
p38 delta/gamma
  IC50: > 50 µM
Lewis lung carcinoma
  Activity: Active
[8]
  inhibition: 12%
[9]
  IC50: > 50 µM
[10]
  inhibition: 15.9%
[11]
  IC50: > 50 µM
[12]
  IC50: > 50 µM
[13]
  inhibition: 49%
[14]
  inhibition: 11.6%
[15]
  inhibition: 37.2%
[16]
  IC50: > 50 µM
